# Columns and labels:
# Klebsiella pneumoniae = assay: Compound was tested for inhibition of the gram-negative organism Klebsiella pneumoniae MGH-2; format: functional
# Outline: (§1)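 MICs read in standard microdilution (microtitration) format against a panel of 10 bacterial organisms; values in µg/mL.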
# Escherichia coli [1] = assay: Compound was tested for inhibition of the gram-negative organism Escherichia coli H560; format: functional; outline: as §1
# Staphylococcus aureus [2] = assay: Compound was tested for inhibition of the […] organism […] UC-76.; format: functional; outline: as §1
# Pseudomonas aeruginosa = assay: Compound was tested for inhibition of the gram-negative organism Pseudomonas aeruginosa UI-18; format: functional; outline: as §1
# Mus musculus [3] = assay: Compound was evaluated for protective dose against the Escherichia coli vogel lethal infection following sc administration in mouse; format: functional; conditions: read-out: PD50
# Outline: (§2)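 Acute lethal systemic infection in female Charles River CD-1 mice (18–22 g), challenged intraperitoneally with an estimated 100 median lethal dose in 5% hog gastric mucin. Single doses in a twofold rising series were given with the challenge, sc as aqueous solution or po by gavage in 5% gum acacia. PD50 (mg/kg) was estimated by log probit from survival of eight mice per dose.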
# Mus musculus [4] = assay: Compound was evaluated for protective dose against the Streptococcus pneumoniae SV-1 lethal infection following po administration; format: functional; conditions: read-out: PD50
# Outline: (§3)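 Female Charles River CD-1 mice (18–22 g) were challenged intraperitoneally with an estimated 100 median lethal dose in tryptic soy broth. Single doses, in a twofold rising series, were given at the same time as challenge: subcutaneously as aqueous solution, or orally by gavage in 5% gum acacia. Survival in groups of eight mice per dose gave PD50 (mg/kg) by log probit.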
# Escherichia coli [5] = assay: Compound was tested for inhibition of the gram-negative organism Escherichia coli vogel; format: functional; outline: as §1
# Enterobacter cloacae = assay: Compound was tested for inhibition of the gram-negative organism […] HA 2646; format: functional
# Mus musculus [6] = assay: Compound was evaluated for protective dose against Streptococcus pneumoniae SV-1 lethal infection following sc administration; format: functional; conditions: read-out: PD50; outline: as §3
# Mus musculus [7] = assay: Compound was evaluated for protective dose against the Escherichia coli vogel lethal infection following peroral administration in mouse; format: functional; conditions: po, read-out: PD50; outline: as §2
# Staphylococcus aureus [8] = assay: Compound was tested for inhibition of the […] organism […] H228.; format: functional; outline: as §1
# Providencia rettgeri = assay: Compound was tested for inhibition of the gram-negative organism Providencia rettgeri H1771; format: functional; outline: as §1
# [9] = biological target: DNA gyrase (Escherichia coli) (UniProt P0AES6+P0AES4); assay: Inhibition of DNA gyrase of Escherichia coli H560 cells
# Outline: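 DNA gyrase purified from Escherichia coli H560 cells. Cleavage assay: drug-gyrase-DNA complex denatured, converting closed circular DNA to linear DNA. Linear DNA resolved by gel electrophoresis and stained with ethidium bromide. Value is the minimum drug concentration (µg/mL) giving linear DNA at an intensity relative to oxolinic acid at 10 µg/mL. Aqueous drug stocks made up in 0.1 N NaOH or KOH.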
# Streptococcus pneumoniae = assay: Compound was tested for inhibition of the […] organism Streptococcus pneumoniae SV-1; format: functional; outline: as §1
# Enterococcus faecalis = assay: Compound was tested for inhibition of the […] organism Streptococcus faecalis MGH-2; format: functional; outline: as §1
# Streptococcus pyogenes = assay: Compound was tested for inhibition of the […] organism Streptococcus pyogenes C203.; format: functional; outline: as §1
# Mus musculus [10] = assay: Compound was evaluated for protective dose against the […] UC-76 lethal infection following po administration in mouse; format: functional; conditions: read-out: PD50; outline: as §2
# Mus musculus [11] = assay: Compound was evaluated for protective dose against the […] UC-76 lethal infection following sc administration in mouse; format: functional; conditions: read-out: PD50; outline: as §2
Compound,MIC (Klebsiella pneumoniae) [µg/mL],MIC (Escherichia coli [1]) [µg/mL],MIC (Staphylococcus aureus [2]) [µg/mL],MIC (Pseudomonas aeruginosa) [µg/mL],ED50 (Mus musculus [3]) [mg/kg],ED50 (Mus musculus [4]) [mg/kg],MIC (Escherichia coli [5]) [µg/mL],MIC (Enterobacter cloacae) [µg/mL],ED50 (Mus musculus [6]) [mg/kg],ED50 (Mus musculus [7]) [mg/kg],MIC (Staphylococcus aureus [8]) [µg/mL],MIC (Providencia rettgeri) [µg/mL],Min concentration [9] [µg/mL],MIC (Streptococcus pneumoniae) [µg/mL],MIC (Enterococcus faecalis) [µg/mL],MIC (Streptococcus pyogenes) [µg/mL],ED50 (Mus musculus [10]) [mg/kg],ED50 (Mus musculus [11]) [mg/kg]
CCn1cc(C(=O)O)c(=O)c2cc(F)c(N3CCC(CN)C3)c(F)c21 (stereo unspecified),0.4,0.1,0.1,0.8,1.2,100,0.1,0.2,5,90,0.1,0.4,0.5,0.2,0.1,0.1,–,–
CNn1cc(C(=O)O)c(=O)c2cc(F)c(N3CCN(C)CC3)cc21 [AMIFLOXACIN],0.2,0.025,0.4,0.8,1,> 100,0.1,–,> 25,4.5,1.6,0.2,–,12.5,3.1,12.5,–,–
CCn1cc(C(=O)O)c(=O)c2cc(F)c(N3CCNCC3)nc21 [ENOXACIN],0.2,0.1,0.4,1.6,2,> 200,0.2,0.2,> 100,3,1.6,0.1,5,–,3.1,12.5,12,10
CCn1cc(C(=O)O)c(=O)c2cc(F)c(N3CCC(CNC)C3)cc21 (stereo unspecified),1.6,0.2,0.013,1.6,18,> 100,0.2,1.6,> 25,> 100,0.8,6.3,–,0.2,1.6,0.1,> 50,8
CCn1cc(C(=O)O)c(=O)c2cc(F)c(N3CCC(CNC)C3)c(F)c21 (stereo unspecified),0.8,0.2,0.1,1.6,1.9,37,0.4,0.4,11,6.9,0.2,0.8,0.5,0.1,0.1,0.1,–,–
O=C(O)c1cn(C2CC2)c2cc(N3CCNCC3)c(F)cc2c1=O [CIPROFLOXACIN],0.1,0.025,0.2,0.4,0.25,> 100,–,–,18,1.2,3.1,0.1,0.5,–,0.8,0.8,9.5,3
CCNCC1CCN(c2cc3c(cc2F)c(=O)c(C(=O)O)cn3CC)C1 (stereo unspecified),0.4,0.1,0.05,1.6,15,–,0.1,0.2,–,> 100,0.2,1.6,2.5,0.2,0.2,0.1,35,3

# From ChEMBL document CHEMBL1123422, “1-Ethyl-7-[3-[(ethylamino)methyl]-1-pyrrolidinyl]-6,8-difluoro-1,4- dihydro-4-oxo-3-quinoline-carboxylic acid. New quinolone antibacterial with potent gram-positive activity” (1986)
